From ChEMBL document CHEMBL1126600, “A trans-platinum complex showing higher antitumor activity than the cis congeners” (J Med Chem, 1993) come the findings set out here.

Assay type in all cases: functional, cell-based
What all share (conditions): Mus musculus

For assay [1], the system named is P388. Description: Effect was evaluated by implanting P388/DDP leukemia cells into B6D2F1 mice and treated for 1 day at 193 umol/ Kg dose. A digest of the protocol: (§1)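 P388 or P388/DDP leukemia cells (10^6/mouse) implanted ip into B6D2F1 mice on day 0; 6 animals/group, 8 untreated controls. Complexes dissolved in water just before use, given ip. Read-out %T/C = median survival time ×100 of treated vs untreated; >125% taken as significant. P388/DDP subline raised in vivo by serial passage with single ip cis-DDP (20 µmol/kg) 2 days after implantation.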

The subject of assay [2] is P388. Description: Inhibitory effect was evaluated on the growth of P388 cells. A digest of the protocol:
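P388 cells (10^5 cells/mL, exponential growth) exposed to the platinum complexes at increasing concentrations for 1 h at 37 °C, drug removed, then grown 48 h more; cell number and viability counted by trypan blue exclusion. ID50 = 50% growth-inhibitory concentration; five experiments, each in triplicate, mean ± standard deviation.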

The test system of assay [3] is P388. Briefly: Effect was evaluated by implanting P388 cells into B6D2F1 mice and treated for 1 day at 193 umol/ Kg dose. The procedure, abridged:
as §1

The subject of assay [4] is P388. Briefly: Effect was evaluated by implanting P388/DDP leukemia cells into B6D2F1 mice and treated for 1-7 days at 2 umol/ Kg dose. The procedure, abridged: as §1
Assay [5] has as its system P388. Briefly: Effect was evaluated by implanting P388 cells into B6D2F1 mice and treated for 1 day at 26 umol/ Kg dose. A digest of the protocol: as §1
The subject of assay [6] is P388. Description: Effect was evaluated by implanting P388 cells into B6D2F1 mice and treated for 1-7 days at 2 umol/ Kg dose. A digest of the protocol: as §1

Take TRANSPLATIN: the T/C with P388 [1] is 107%; in the assay with P388 [3], 105%. For the same sequence, the ID50 in the assay with P388 [2] turned out to be 85 µM.

Turning to CISPLATIN, the T/C with P388 [4] was determined as 90%; in the assay with P388 [1], 95%; in the assay on P388 [5], 202%; with P388 [6], 203%. Besides, in the assay on P388 [2], the ID50 is 2.05 µM.
